ChEMBL document CHEMBL4382192, “Discovery of a potent dual ALK and EGFR T790M inhibitor” (Eur J Med Chem, 2017)

How the values were obtained:
[1] = biological target: Ribosomal protein S6 kinase alpha-1 (Homo sapiens) (UniProt Q15418); assay: Binding affinity to wild-type human partial length N-terminal RSK1 Kinase domain 1 (M1 to E388 residues) expressed in bacterial expression system assessed as residual binding level at 1 uM by Kinomescan method relative to control
[2] = biological target: Activin receptor type-1B (Homo sapiens) (UniProt P36896); assay: Binding affinity to wild-type human ACVR1B (S187 to I505 residues) expressed in bacterial expression system assessed as residual binding level at 1 uM by Kinomescan method relative to control
[3] = system: Phosphatidylinositol 4,5-bisphosphate 3-kinase catalytic subunit alpha isoform (Homo sapiens), P42336 [E545K]; assay: Binding affinity to human partial length PIK3CA E545K mutant (R108 to N1068 residues) expressed in mammalian expression system assessed as residual binding level at 1 uM by Kinomescan method relative to control
[4] = system: Receptor-type tyrosine-protein kinase FLT3 (Homo sapiens), P36888 [UNDEFINED MUTATION]; assay: Binding affinity to human partial length FLT3 ITD mutant expressed in bacterial expression system assessed as residual binding level at 1 uM by Kinomescan method relative to control
How it was run: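 Kinome-wide selectivity panel run by the KINOMEscan method, with the test compound at a single concentration of 1 μM. Wild-type and mutant kinases were profiled in the same screen.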

[5] = biological target: Aurora kinase C (Homo sapiens) (UniProt Q9UQB9); assay: Binding affinity to wild-type human full length AURKC (M1 to S275 residues) expressed in bacterial expression system assessed as residual binding level at 1 uM by Kinomescan method relative to control
[6] = Clearance in mouse at 2 mg/kg, iv; format: ADME, organism-based; settings: in vivo
[7] = biological target: Phosphatidylinositol 4,5-bisphosphate 3-kinase catalytic subunit beta isoform (Homo sapiens) (UniProt P42338); assay: Binding affinity to wild-type human partial length PIK3CB (P118 to S1070 residues) expressed in mammalian expression system assessed as residual binding level at 1 uM by Kinomescan method relative to control
[8] = biological target: Serine/threonine-protein kinase 24 (Homo sapiens) (UniProt Q9Y6E0); assay: Binding affinity to wild-type human partial length MST3 (A30 to S311 residues) expressed in bacterial expression system assessed as residual binding level at 1 uM by Kinomescan method relative to control
[9] = biological target: Mitogen-activated protein kinase kinase kinase 14 (Homo sapiens) (UniProt Q99558); assay: Binding affinity to wild-type human partial length NIK (L318 to P947 residues) expressed in mammalian expression system assessed as residual binding level at 1 uM by Kinomescan method relative to control
[10] = Metabolic stability in human liver microsomes assessed as parent compound remaining at 1 uM after 30 mins in presence of NADPH by LC/MS/MS analysis; format: ADME, Microsome; settings: read-out: Stability
How it was run: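 Compound at 1 μM final with 0.5 mg/mL microsomal protein in 100 mM phosphate buffer pH 7.4 at 37 °C, started by adding an NADPH-regenerating system. Reactions were quenched with cold acetonitrile at 0 and 30 min and spun down. Supernatant was analysed by LC-MS/MS. The 0-min sample, quenched before NADPH addition, was set as 100%, and percent parent remaining came from peak areas.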

[11] = biological target: Tyrosine-protein kinase Yes (Homo sapiens) (UniProt P07947); assay: Binding affinity to wild-type human partial length YES (T257 to L543 residues) expressed in bacterial expression system assessed as residual binding level at 1 uM by Kinomescan method relative to control
[12] = Half life in mouse at 2 mg/kg, iv; format: ADME, organism-based; settings: in vivo
[13] = biological target: STE20-like serine/threonine-protein kinase (Homo sapiens, UniProt Q9H2G2); assay: Inhibition of recombinant full length GST-tagged human SLK expressed in baculovirus expression system by LanthaScreen assay
[14] = biological target: Serine/threonine-protein kinase DCLK2 (Homo sapiens) (UniProt Q8N568); assay: Binding affinity to wild-type human partial length DCAMKL2 (K273 to V664 residues) expressed in bacterial expression system assessed as residual binding level at 1 uM by Kinomescan method relative to control
[15] = biological target: Vascular endothelial growth factor receptor 2 (Homo sapiens) (UniProt P35968); assay: Binding affinity to wild-type human partial length VEGFR2 (R787 to P1253 residues) expressed in mammalian expression system assessed as residual binding level at 1 uM by Kinomescan method relative to control
[16] = biological target: Serine/threonine-protein kinase VRK2 (Homo sapiens) (UniProt Q86Y07); assay: Binding affinity to wild-type human partial length VRK2 (M1 to T336 residues) expressed in mammalian expression system assessed as residual binding level at 1 uM by Kinomescan method relative to control
CYP2C19 = CYP2C19 (Homo sapiens, UniProt P33261); assay: Residual activity of CYP2C19 in human liver microsomes at 10 uM using S-mephenytoin 4-hydroxylase as substrate preincubated for 5 mins followed by NADPH addition measured after 15 mins by LC/MS/MS analysis relative to control; settings: probe S-mephenytoin (4-hydroxylation)
[17] = biological target: Phosphatidylinositol 3-kinase catalytic subunit type 3 (Homo sapiens) (UniProt Q8NEB9); assay: Binding affinity to wild-type human partial length VPS34 (S282 to H879 residues) expressed in mammalian expression system assessed as residual binding level at 1 uM by Kinomescan method relative to control
[18] = biological target: Ephrin type-B receptor 6 (Homo sapiens) (UniProt O15197); assay: Binding affinity to wild-type human partial length EPHB6 (Q634 to P948 residues) expressed in mammalian expression system assessed as residual binding level at 1 uM by Kinomescan method relative to control
[19] = biological target: Cytoplasmic tyrosine-protein kinase BMX (Homo sapiens) (UniProt P51813); assay: Binding affinity to wild-type human full length BMX (M1 to H675 residues) expressed in bacterial expression system assessed as residual binding level at 1 uM by Kinomescan method relative to control
[20] = Cmax in mouse at 10 mg/kg, po; format: ADME, organism-based; set-up: dose 10 mg/kg, route oral; settings: in vivo
[21] = biological target: Serine/threonine-protein kinase PAK 2 (Homo sapiens) (UniProt Q13177); assay: Binding affinity to wild-type human partial length PAK2 (P151 to R525 residues) expressed in bacterial expression system assessed as residual binding level at 1 uM by Kinomescan method relative to control
[22] = biological target: Ribosomal protein S6 kinase alpha-4 (Homo sapiens) (UniProt O75676); assay: Binding affinity to wild-type human partial length C-terminal RPS6KA4 kinase domain 2 (M375 to T705 residues) expressed in mammalian expression system assessed as residual binding level at 1 uM by Kinomescan method relative to control
[23] = biological target: Homeodomain-interacting protein kinase 4 (Homo sapiens) (UniProt Q8NE63); assay: Binding affinity to wild-type human partial length HIPK4 (M1 to V384 residues) expressed in bacterial expression system assessed as residual binding level at 1 uM by Kinomescan method relative to control
[24] = biological target: Serine/threonine-protein kinase 38 (Homo sapiens) (UniProt Q15208); assay: Binding affinity to wild-type human partial length NDR1 (N33 to E449 residues) expressed in mammalian expression system assessed as residual binding level at 1 uM by Kinomescan method relative to control
[25] = Tmax in mouse at 10 mg/kg, po; format: ADME, organism-based; settings: in vivo

Sequence of STE20-like serine/threonine-protein kinase (Q9H2G2 whole entry, the tested form may be a part): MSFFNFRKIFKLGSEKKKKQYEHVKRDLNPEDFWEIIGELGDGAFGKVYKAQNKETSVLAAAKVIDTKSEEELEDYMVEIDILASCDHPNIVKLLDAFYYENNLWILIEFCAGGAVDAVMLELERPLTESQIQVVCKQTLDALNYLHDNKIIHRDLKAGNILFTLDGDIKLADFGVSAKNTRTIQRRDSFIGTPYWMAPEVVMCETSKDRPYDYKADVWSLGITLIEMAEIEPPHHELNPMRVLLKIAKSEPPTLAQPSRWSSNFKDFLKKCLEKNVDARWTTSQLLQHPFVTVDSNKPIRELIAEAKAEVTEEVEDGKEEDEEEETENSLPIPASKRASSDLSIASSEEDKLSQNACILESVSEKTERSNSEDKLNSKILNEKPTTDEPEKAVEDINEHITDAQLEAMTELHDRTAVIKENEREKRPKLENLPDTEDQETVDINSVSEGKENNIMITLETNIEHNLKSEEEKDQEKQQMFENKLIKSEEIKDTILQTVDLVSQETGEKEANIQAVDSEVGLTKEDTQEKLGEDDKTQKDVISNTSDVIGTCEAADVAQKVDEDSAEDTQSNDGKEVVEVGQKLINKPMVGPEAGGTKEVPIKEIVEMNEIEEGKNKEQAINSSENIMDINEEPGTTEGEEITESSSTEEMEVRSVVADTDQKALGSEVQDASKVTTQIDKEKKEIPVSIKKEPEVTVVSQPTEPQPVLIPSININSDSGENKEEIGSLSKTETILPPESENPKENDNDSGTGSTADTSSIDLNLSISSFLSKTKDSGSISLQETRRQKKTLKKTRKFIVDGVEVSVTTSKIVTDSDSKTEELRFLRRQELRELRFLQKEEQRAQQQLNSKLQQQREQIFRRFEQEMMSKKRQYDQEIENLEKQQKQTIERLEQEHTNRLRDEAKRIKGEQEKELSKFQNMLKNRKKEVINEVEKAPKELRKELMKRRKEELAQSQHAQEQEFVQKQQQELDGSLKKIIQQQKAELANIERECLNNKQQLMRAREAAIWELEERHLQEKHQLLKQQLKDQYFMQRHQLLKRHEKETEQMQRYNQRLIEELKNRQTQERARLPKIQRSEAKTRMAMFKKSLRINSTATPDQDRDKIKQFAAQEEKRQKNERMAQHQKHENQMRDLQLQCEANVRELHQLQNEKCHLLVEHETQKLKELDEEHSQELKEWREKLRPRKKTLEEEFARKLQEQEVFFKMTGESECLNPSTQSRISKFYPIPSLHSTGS
Sequence of Tyrosine-protein kinase Yes (Homo sapiens) (P07947 2-543 limits assumed): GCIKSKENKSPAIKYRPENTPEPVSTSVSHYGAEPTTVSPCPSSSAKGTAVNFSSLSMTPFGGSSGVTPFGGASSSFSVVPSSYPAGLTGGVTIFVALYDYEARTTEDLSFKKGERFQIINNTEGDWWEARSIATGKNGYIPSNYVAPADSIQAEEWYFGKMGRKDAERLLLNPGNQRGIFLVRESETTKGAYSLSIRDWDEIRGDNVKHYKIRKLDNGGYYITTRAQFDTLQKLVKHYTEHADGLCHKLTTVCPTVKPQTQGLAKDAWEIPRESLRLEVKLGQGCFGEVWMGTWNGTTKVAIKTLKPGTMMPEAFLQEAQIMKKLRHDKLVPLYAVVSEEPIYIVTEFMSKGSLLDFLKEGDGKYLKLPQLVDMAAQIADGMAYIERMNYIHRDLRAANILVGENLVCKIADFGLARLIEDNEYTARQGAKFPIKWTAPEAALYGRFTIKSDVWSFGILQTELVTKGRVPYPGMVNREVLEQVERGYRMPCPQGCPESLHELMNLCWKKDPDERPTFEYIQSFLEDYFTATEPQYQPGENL
Sequence of Activin receptor type-1B (Homo sapiens) (P36896 whole entry, the tested form may be a part, canonical isoform): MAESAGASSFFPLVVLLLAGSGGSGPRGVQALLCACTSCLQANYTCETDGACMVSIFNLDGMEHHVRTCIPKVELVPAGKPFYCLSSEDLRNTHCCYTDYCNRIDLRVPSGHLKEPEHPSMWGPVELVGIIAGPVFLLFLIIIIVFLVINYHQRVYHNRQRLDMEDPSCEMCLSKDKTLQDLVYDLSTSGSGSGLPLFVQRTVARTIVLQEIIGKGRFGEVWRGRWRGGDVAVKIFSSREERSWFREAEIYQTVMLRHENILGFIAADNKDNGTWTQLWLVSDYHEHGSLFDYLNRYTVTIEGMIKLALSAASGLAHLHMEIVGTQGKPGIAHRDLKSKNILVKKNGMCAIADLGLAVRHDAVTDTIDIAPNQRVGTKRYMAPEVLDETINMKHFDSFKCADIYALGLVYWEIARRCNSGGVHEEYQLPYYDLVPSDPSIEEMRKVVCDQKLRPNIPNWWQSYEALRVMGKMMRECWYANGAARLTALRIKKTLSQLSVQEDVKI
Sequence of Serine/threonine-protein kinase PAK 2 (Homo sapiens) (Q13177 whole entry, the tested form may be a part): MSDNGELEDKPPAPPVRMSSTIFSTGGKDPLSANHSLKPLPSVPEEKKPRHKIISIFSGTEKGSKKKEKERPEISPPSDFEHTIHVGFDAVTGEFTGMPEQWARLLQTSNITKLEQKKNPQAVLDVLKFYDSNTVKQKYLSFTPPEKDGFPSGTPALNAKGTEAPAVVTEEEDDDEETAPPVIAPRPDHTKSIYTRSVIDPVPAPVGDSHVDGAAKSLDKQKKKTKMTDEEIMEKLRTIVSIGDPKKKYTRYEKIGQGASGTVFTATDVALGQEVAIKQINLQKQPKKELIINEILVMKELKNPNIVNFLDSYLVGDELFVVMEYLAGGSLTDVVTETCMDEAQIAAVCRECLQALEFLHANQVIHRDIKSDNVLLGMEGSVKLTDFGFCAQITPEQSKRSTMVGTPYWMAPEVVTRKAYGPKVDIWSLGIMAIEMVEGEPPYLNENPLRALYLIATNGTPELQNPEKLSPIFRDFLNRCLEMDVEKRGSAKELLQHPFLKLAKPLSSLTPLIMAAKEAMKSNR
Sequence of Aurora kinase C (Homo sapiens) (Q9UQB9 whole entry, the tested form may be a part): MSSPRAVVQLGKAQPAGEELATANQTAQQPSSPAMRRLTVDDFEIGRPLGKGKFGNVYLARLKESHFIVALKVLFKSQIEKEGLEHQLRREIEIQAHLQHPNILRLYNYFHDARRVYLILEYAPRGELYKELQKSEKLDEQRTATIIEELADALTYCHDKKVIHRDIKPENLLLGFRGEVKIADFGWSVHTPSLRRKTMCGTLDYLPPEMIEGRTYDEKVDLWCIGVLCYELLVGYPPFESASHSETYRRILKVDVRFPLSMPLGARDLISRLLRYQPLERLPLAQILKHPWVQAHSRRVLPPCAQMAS
Sequence of Phosphatidylinositol 4,5-bisphosphate 3-kinase catalytic subunit beta isoform (Homo sapiens) (P42338 whole entry, looked up, the tested form may be a part, canonical isoform): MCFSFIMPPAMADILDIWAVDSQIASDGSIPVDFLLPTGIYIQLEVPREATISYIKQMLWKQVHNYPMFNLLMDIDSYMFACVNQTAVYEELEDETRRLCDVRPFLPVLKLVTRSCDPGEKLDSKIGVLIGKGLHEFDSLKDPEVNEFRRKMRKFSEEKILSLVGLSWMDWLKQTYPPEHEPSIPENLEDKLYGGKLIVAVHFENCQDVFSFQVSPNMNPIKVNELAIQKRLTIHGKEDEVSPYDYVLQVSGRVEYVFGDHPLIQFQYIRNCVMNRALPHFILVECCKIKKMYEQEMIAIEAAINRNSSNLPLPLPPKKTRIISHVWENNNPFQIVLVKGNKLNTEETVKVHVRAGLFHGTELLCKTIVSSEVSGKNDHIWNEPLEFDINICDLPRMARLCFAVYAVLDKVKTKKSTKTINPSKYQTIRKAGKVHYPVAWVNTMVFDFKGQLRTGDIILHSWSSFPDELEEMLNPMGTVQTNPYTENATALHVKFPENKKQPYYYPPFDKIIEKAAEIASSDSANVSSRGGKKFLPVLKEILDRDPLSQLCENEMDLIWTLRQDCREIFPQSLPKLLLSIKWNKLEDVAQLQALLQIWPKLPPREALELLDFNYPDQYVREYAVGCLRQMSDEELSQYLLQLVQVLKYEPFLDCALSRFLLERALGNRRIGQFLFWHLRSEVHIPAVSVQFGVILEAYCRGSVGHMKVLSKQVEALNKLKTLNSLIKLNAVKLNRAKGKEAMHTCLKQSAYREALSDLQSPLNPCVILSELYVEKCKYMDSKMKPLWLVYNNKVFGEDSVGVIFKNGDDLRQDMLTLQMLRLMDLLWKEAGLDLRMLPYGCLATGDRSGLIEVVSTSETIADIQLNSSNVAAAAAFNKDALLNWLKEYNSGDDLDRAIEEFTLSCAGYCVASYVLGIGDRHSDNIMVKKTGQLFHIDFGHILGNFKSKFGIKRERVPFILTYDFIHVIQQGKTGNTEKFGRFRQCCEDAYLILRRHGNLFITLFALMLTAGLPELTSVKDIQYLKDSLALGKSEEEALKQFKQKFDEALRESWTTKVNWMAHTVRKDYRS
Sequence of Homeodomain-interacting protein kinase 4 (Homo sapiens) (Q8NE63 whole entry, the tested form may be a part): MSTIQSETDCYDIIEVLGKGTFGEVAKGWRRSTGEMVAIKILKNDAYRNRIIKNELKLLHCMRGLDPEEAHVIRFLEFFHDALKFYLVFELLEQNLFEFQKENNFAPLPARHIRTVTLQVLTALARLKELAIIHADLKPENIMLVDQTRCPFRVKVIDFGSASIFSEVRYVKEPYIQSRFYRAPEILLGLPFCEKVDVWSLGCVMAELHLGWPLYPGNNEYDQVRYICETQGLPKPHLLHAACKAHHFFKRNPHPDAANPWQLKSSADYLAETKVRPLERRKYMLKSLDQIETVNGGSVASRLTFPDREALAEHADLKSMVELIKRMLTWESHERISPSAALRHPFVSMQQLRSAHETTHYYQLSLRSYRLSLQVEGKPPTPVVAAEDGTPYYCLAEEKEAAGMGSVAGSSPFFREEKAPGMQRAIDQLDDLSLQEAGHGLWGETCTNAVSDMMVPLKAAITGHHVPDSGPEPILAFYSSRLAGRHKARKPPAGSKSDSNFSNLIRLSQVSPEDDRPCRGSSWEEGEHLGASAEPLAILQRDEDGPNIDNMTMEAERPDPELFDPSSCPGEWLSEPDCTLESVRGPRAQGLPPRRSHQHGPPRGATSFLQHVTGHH

`C=CC(=O)Nc1cc(Nc2ncc(Cl)c(Nc3ccccc3S(=O)(=O)C(C)C)n2)c(OC)cc1N(C)CCN(C)C` gave an Activity [1] of 4.3%, an Activity [2] of 16% and an Activity [3] of 54%. The Activity [4] was 7.6%, the Activity [5] was 8.2% and the clearance [6] was 29 mL/min/kg. It also gave an Activity [7] of 100%, an Activity [8] of 39% and an Activity [9] of 91%. It also gave a remaining at 0.5 h, 1 µM [10] of 16%, an Activity [11] of 17% and a half-life [12] of 1.25 h. The IC50 [13] was 0.058 µM, the Activity [14] was 14% and the Activity [15] was 42%. For the same compound, the Activity [16] was 98%, the Activity at […], 10 µM (CYP2C19) was 86% and the Activity [17] was 67%. It also gave an Activity [18] of 15%, an Activity [19] of 4.5% and a Cmax [20] of 520 ng/mL. It also gave an Activity [21] of 62%, an Activity [22] of 100% and an Activity [23] of 9.4%. For the same compound, the Activity [24] was 56% and the Tmax [25] was 1.17 h.
